Assay results: ChEMBL document CHEMBL3286116, “Synthesis, biological evaluation and structure-activity correlation study of a series of imidazol-based compounds as Candida albicans inhibitors” (Eur J Med Chem, 2014)
In brackets after ≈: the same amount, converted by molar mass.

Experiments:
Type in all cases: functional
Cryptococcus neoformans [1] = assay: Antifungal activity against Cryptococcus neoformans DSM 11959 after 72 hrs by CLSI broth microdilution method; conditions: DSM 11959, 72 h
Outline: (§1)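 Cryptococcus neoformans tested by CLSI broth microdilution in RPMI 1640, with serial two-fold dilutions from DMSO stocks at 100× the top concentration, final 0.125–64. Inoculum was 1.0–1.5 × 10^3 cells mL−1 at 35 °C, with growth read at 72 h. MIC is the lowest concentration with ≥50% growth inhibition versus control. Median of five replicates, plus geometric mean.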

Candida albicans [2] = assay: Antifungal activity against Candida albicans ATCC 10231 after 48 hrs by CLSI broth microdilution method; conditions: ATCC 10231, 48 h
Outline: (§2)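 Yeast CLSI broth microdilution (M27-A3). Compounds dissolved in DMSO at 100× the top test concentration, then diluted as serial two-fold dilutions in RPMI 1640 to final 0.125–64. Inoculum was 1.0–1.5 × 10^3 cells mL−1, incubated at 35 °C and read for growth at 48 h. MIC is the lowest concentration giving ≥50% growth inhibition versus growth control. Reported as the median of five replicates and as the geometric mean.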

Candida tropicalis [3] = assay: Antifungal activity against Candida tropicalis DSM 11953 after 48 hrs by CLSI broth microdilution method; conditions: DSM 11953, 48 h; outline: as §2
Candida albicans [4] = assay: Antifungal activity against Candida albicans ATCC 20891 after 48 hrs by CLSI broth microdilution method; conditions: ATCC 20891, 48 h; outline: as §2
Cryptococcus neoformans [5] = assay: Antifungal activity against Cryptococcus neoformans PMC 2115 after 72 hrs by CLSI broth microdilution method; conditions: PMC 2115, 72 h; outline: as §1
[6] = test system: Trichophyton mentagrophytes; assay: Antifungal activity against Trichophyton mentagrophytes PMC 6509 after 72 hrs by CLSI broth microdilution method; conditions: PMC 6509, 72 h
Outline: (§3)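 Dermatophytes tested by CLSI broth microdilution for filamentous fungi (M38-A2). Serial two-fold dilutions of DMSO-dissolved compound in RPMI 1640, final 0.125–64. Inoculum was 0.4–5 × 10^4 CFU mL−1, incubated at 35 °C and read at 72 h. MIC80 is the lowest concentration giving ≥80% growth inhibition versus growth control. Median of five replicates, plus geometric mean.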

Nakaseomyces glabratus [7] = assay: Ratio of fluconazole MIC to compound MIC for Candida glabrata PMC 0851R after 48 hrs by CLSI broth microdilution method
Candida albicans [8] = assay: Antifungal activity against Candida albicans ATCC 76615 after 48 hrs by CLSI broth microdilution method; conditions: ATCC 76615, 48 h; outline: as §2
Candida albicans [9] = assay: Antifungal activity against Candida albicans PMC 1041R after 48 hrs by CLSI broth microdilution method; outline: as §2
[10] = test system: Trichophyton mentagrophytes; assay: Antifungal activity against Trichophyton mentagrophytes PMC 6552 after 72 hrs by CLSI broth microdilution method; conditions: PMC 6552, 72 h; outline: as §3
Candida tropicalis [11] = assay: Antifungal activity against Candida tropicalis PMC 0910 after 48 hrs by CLSI broth microdilution method; conditions: PMC 0910, 48 h; outline: as §2
Cryptococcus neoformans [12] = assay: Antifungal activity against Cryptococcus neoformans PMC 2102 after 72 hrs by CLSI broth microdilution method; conditions: PMC 2102, 72 h; outline: as §1
Candida albicans [13] = assay: Antifungal activity against Candida albicans ATCC 3153 after 48 hrs by CLSI broth microdilution method; conditions: ATCC 3153, 48 h; outline: as §2
Nakaseomyces glabratus [14] = assay: Antifungal activity against Candida glabrata PMC 0852R after 48 hrs by CLSI broth microdilution method; outline: as §2
Candida albicans [15] = assay: Antifungal activity against Candida albicans PMC 1042R after 48 hrs by CLSI broth microdilution method; outline: as §2
Nakaseomyces glabratus [16] = assay: Antifungal activity against Candida glabrata PMC 0850R after 48 hrs by CLSI broth microdilution method; outline: as §2
Candida parapsilosis [17] = assay: Antifungal activity against Candida parapsilosis ATCC 22019 after 48 hrs by CLSI broth microdilution method; conditions: Lodderomyces parapsilosis, ATCC 22019, 48 h; outline: as §2
Candida albicans [18] = assay: Antifungal activity against Candida albicans PMC 1011 after 48 hrs by CLSI broth microdilution method; conditions: PMC 1011, 48 h; outline: as §2
[19] = test system: Trichophyton mentagrophytes; assay: Antifungal activity against Trichophyton mentagrophytes PMC 6515 after 72 hrs by CLSI broth microdilution method; conditions: PMC 6515, 72 h; outline: as §3
[20] = test system: Trichophyton mentagrophytes; assay: Antifungal activity against Trichophyton mentagrophytes DSM 4870 after 72 hrs by CLSI broth microdilution method; conditions: DSM 4870, 72 h; outline: as §3
Nakaseomyces glabratus [21] = assay: Antifungal activity against Candida glabrata PMC 0805 after 48 hrs by CLSI broth microdilution method; conditions: PMC 0805, 48 h; outline: as §2
Candida parapsilosis [22] = assay: Antifungal activity against Candida parapsilosis DSM 11224 after 48 hrs by CLSI broth microdilution method; conditions: Lodderomyces parapsilosis, DSM 11224, 48 h; outline: as §2
Nakaseomyces glabratus [23] = assay: Antifungal activity against Candida glabrata PMC 0807 after 48 hrs by CLSI broth microdilution method; conditions: PMC 0807, 48 h; outline: as §2
Nannizzia gypsea [24] = assay: Antifungal activity against Microsporum gypseum PMC 7331 after 72 hrs by CLSI broth microdilution method; conditions: PMC 7331, 72 h; outline: as §3
Candida albicans [25] = assay: Antifungal activity against Candida albicans ATCC 10261 after 48 hrs by CLSI broth microdilution method; conditions: ATCC 10261, 48 h; outline: as §2
Nakaseomyces glabratus [26] = assay: Antifungal activity against Candida glabrata PMC 0851R after 48 hrs by CLSI broth microdilution method; outline: as §2
Candida albicans [27] = assay: Antifungal activity against Candida albicans ATCC 90028 after 48 hrs by CLSI broth microdilution method; conditions: ATCC 90028, 48 h; outline: as §2
Nakaseomyces glabratus [28] = assay: Ratio of fluconazole MIC to compound MIC for Candida glabrata PMC 0852R after 48 hrs by CLSI broth microdilution method
Nannizzia gypsea [29] = assay: Antifungal activity against Microsporum gypseum PMC 7303 after 72 hrs by CLSI broth microdilution method; conditions: PMC 7303, 72 h; outline: as §3
Candida albicans [30] = assay: Antifungal activity against Candida albicans ATCC 24433 after 48 hrs by CLSI broth microdilution method; conditions: ATCC 24433, 48 h; outline: as §2
[31] = test system: Trichophyton mentagrophytes; assay: Antifungal activity against Trichophyton mentagrophytes PMC 6503 after 72 hrs by CLSI broth microdilution method; conditions: PMC 6503, 72 h; outline: as §3
Candida albicans [32] = assay: Ratio of fluconazole MIC to compound MIC for Candida albicans PMC 1040R after 48 hrs by CLSI broth microdilution method
Cryptococcus neoformans [33] = assay: Antifungal activity against Cryptococcus neoformans PMC 2123 after 72 hrs by CLSI broth microdilution method; conditions: PMC 2123, 72 h; outline: as §1
Nakaseomyces glabratus [34] = assay: Ratio of fluconazole MIC to compound MIC for Candida glabrata PMC 0853R after 48 hrs by CLSI broth microdilution method
Nannizzia gypsea [35] = assay: Antifungal activity against Microsporum gypseum DSM 3824 after 72 hrs by CLSI broth microdilution method; conditions: DSM 3824, 72 h; outline: as §3
Nakaseomyces glabratus [36] = assay: Ratio of fluconazole MIC to compound MIC for Candida glabrata PMC 0850R after 48 hrs by CLSI broth microdilution method
Pichia kudriavzevii [37] = assay: Antifungal activity against Candida krusei DSM 6128 after 48 hrs by CLSI broth microdilution method; conditions: DSM 6128, 48 h; outline: as §2
[38] = test system: Trichophyton mentagrophytes; assay: Antifungal activity against Trichophyton mentagrophytes PMC 6531 after 72 hrs by CLSI broth microdilution method; conditions: PMC 6531, 72 h; outline: as §3
Cryptococcus neoformans [39] = assay: Antifungal activity against Cryptococcus neoformans PMC 2107 after 72 hrs by CLSI broth microdilution method; conditions: PMC 2107, 72 h; outline: as §1
Cryptococcus neoformans [40] = assay: Antifungal activity against Cryptococcus neoformans PMC 2103 after 72 hrs by CLSI broth microdilution method; conditions: PMC 2103, 72 h; outline: as §1
Candida albicans [41] = assay: Antifungal activity against Candida albicans PMC 1040R after 48 hrs by CLSI broth microdilution method; outline: as §2
Candida albicans [42] = assay: Ratio of fluconazole MIC to compound MIC for Candida albicans PMC 1041R after 48 hrs by CLSI broth microdilution method
Pichia kudriavzevii [43] = assay: Antifungal activity against Candida krusei PMC 0613 after 48 hrs by CLSI broth microdilution method; conditions: PMC 0613, 48 h; outline: as §2
Candida albicans [44] = assay: Ratio of fluconazole MIC to compound MIC for Candida albicans PMC 1042R after 48 hrs by CLSI broth microdilution method
Cryptococcus neoformans [45] = assay: Antifungal activity against Cryptococcus neoformans PMC 2136 after 72 hrs by CLSI broth microdilution method; conditions: PMC 2136, 72 h; outline: as §1
Cryptococcus neoformans [46] = assay: Antifungal activity against Cryptococcus neoformans PMC 2111 after 72 hrs by CLSI broth microdilution method; conditions: PMC 2111, 72 h; outline: as §1
Nakaseomyces glabratus [47] = assay: Antifungal activity against Candida glabrata PMC 0853R after 48 hrs by CLSI broth microdilution method; outline: as §2

MIC50 (Cryptococcus neoformans [1]): 4 mg/L (≈ 8.98 µM)
MIC50 (Candida albicans [2]): 0.5 mg/L (≈ 1.12 µM)
MIC50 (Candida tropicalis [3]): 4 mg/L (≈ 8.98 µM)
MIC50 (Candida albicans [4]): 0.25 mg/L (≈ 0.561 µM)
MIC50 (Cryptococcus neoformans [5]): 4 mg/L (≈ 8.98 µM)
MIC80 [6]: 8 mg/L (≈ 18 µM)
MIC50 (Candida albicans [8]): 0.5 mg/L (≈ 1.12 µM)
MIC50 (Candida albicans [9]): 4 mg/L (≈ 8.98 µM)
MIC80 [10]: 1 mg/L (≈ 2.25 µM)
MIC50 (Candida tropicalis [11]): 2 mg/L (≈ 4.49 µM)
MIC50 (Cryptococcus neoformans [12]): 4 mg/L (≈ 8.98 µM)
MIC50 (Candida albicans [13]): 0.25 mg/L (≈ 0.561 µM)
MIC50 (Nakaseomyces glabratus [14]): 4 mg/L (≈ 8.98 µM)
MIC50 (Candida albicans [15]): 1 mg/L (≈ 2.25 µM)
MIC50 (Nakaseomyces glabratus [16]): 4 mg/L (≈ 8.98 µM)
MIC50 (Candida parapsilosis [17]): 0.5 mg/L (≈ 1.12 µM)
MIC50 (Candida albicans [18]): 0.125 mg/L (≈ 0.281 µM)
MIC80 [19]: 4 mg/L (≈ 8.98 µM)
MIC80 [20]: 16 mg/L (≈ 35.9 µM)
MIC50 (Nakaseomyces glabratus [21]): 0.5 mg/L (≈ 1.12 µM)
MIC50 (Candida parapsilosis [22]): 0.5 mg/L (≈ 1.12 µM)
MIC50 (Nakaseomyces glabratus [23]): 4 mg/L (≈ 8.98 µM)
MIC80 (Nannizzia gypsea [24]): 1 mg/L (≈ 2.25 µM)
MIC50 (Candida albicans [25]): 0.5 mg/L (≈ 1.12 µM)
MIC50 (Nakaseomyces glabratus [26]): 8 mg/L (≈ 18 µM)
MIC50 (Candida albicans [27]): 0.125 mg/L (≈ 0.281 µM)
MIC80 (Nannizzia gypsea [29]): 1 mg/L (≈ 2.25 µM)
MIC50 (Candida albicans [30]): 0.25 mg/L (≈ 0.561 µM)
MIC80 [31]: 2 mg/L (≈ 4.49 µM)
MIC50 (Cryptococcus neoformans [33]): 4 mg/L (≈ 8.98 µM)
MIC80 (Nannizzia gypsea [35]): 8 mg/L (≈ 18 µM)
MIC50 (Pichia kudriavzevii [37]): 4 mg/L (≈ 8.98 µM)
MIC80 [38]: 8 mg/L (≈ 18 µM)
MIC50 (Cryptococcus neoformans [39]): 2 mg/L (≈ 4.49 µM)
MIC50 (Cryptococcus neoformans [40]): 4 mg/L (≈ 8.98 µM)
MIC50 (Candida albicans [41]): 32 mg/L (≈ 71.9 µM)
MIC50 (Pichia kudriavzevii [43]): 0.5 mg/L (≈ 1.12 µM)
MIC50 (Cryptococcus neoformans [45]): 4 mg/L (≈ 8.98 µM)
MIC50 (Cryptococcus neoformans [46]): 2 mg/L (≈ 4.49 µM)
MIC50 (Nakaseomyces glabratus [47]): 4 mg/L (≈ 8.98 µM)
SMILES: O=C(O[C@H](Cn1ccnc1)c1ccc(Cl)cc1)N1CCN(c2ccc(Cl)cc2)CC1
Ratio (Nakaseomyces glabratus [7]): 10
Ratio (Nakaseomyces glabratus [28]): 10
Ratio (Candida albicans [32]): 10
Ratio (Nakaseomyces glabratus [34]): 10
Ratio (Nakaseomyces glabratus [36]): 10
Ratio (Candida albicans [42]): 10
Ratio (Candida albicans [44]): 10
